Experimental data taken from ChEMBL document CHEMBL3046615, “Isolation of nematicidal compounds from Tagetes patula L. yellow flowers: structure-activity relationship studies against cyst nematode Heterodera zeae infective stage larvae” (2011).
The source made the active and inactive calls.

Tests used:
Heterodera zeae [1] = assay: Nematicidal activity against Heterodera zeae infective stage larvae assessed as nematode mortality at 1% under light conditions measured 5 to 60 min post dose by stereoscopic microscopy; format: functional, organism-based
How it was run: (§1)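 H. zeae freshly hatched second-stage juveniles, 100 per plate, three replicates, at 28 ± 2 °C under light or in a dark box. Dilutions are % of a stock: 30 mg/mL for extracts/fractions, 1 mg/mL for pure compounds. Methanol-, DMSO- or water-soluble samples were tested in glass cavity blocks. Petroleum ether-soluble samples were air-dried in the block and covered with agar pieces bearing cultured larvae. Mortality was followed over 5–60 min; each value is the mean of three experiments.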

Heterodera zeae [2] = assay: Nematicidal activity against Heterodera zeae infective stage larvae assessed as nematode mortality at 0.5% under dark conditions measured 24 hr post dose by stereoscopic microscopy; format: functional
How it was run: (§2)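 Freshly hatched H. zeae second-stage juveniles, 100 per Petri plate, three replicates. Samples in MeOH, DMSO or water were tested in glass cavity blocks; petroleum ether samples were dried onto the block and larvae transferred on agar pieces. Percentages are dilutions of 30 mg/mL stocks (extracts/fractions) or 1 mg/mL stocks (pure compounds). Incubated at 28 ± 2 °C in light or dark box; mortality averaged over three replicates.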

Heterodera zeae [3] = assay: Nematicidal activity against Heterodera zeae infective stage larvae assessed as nematode mortality at 0.125% under light conditions measured 5 to 60 min post dose by stereoscopic microscopy; format: functional, organism-based; how it was run: as §1
Heterodera zeae [4] = assay: Nematicidal activity against Heterodera zeae infective stage larvae assessed as nematode mortality at 0.125% under dark conditions measured 48 hr post dose by stereoscopic microscopy; format: functional; how it was run: as §2
Heterodera zeae [5] = assay: Nematicidal activity against Heterodera zeae infective stage larvae assessed as nematode mortality at 0.25% under light conditions measured 24 hr post dose by stereoscopic microscopy; format: functional; how it was run: as §2
Heterodera zeae [6] = assay: Nematicidal activity against Heterodera zeae infective stage larvae assessed as nematode mortality at 1% under dark conditions measured 5 to 60 min post dose by stereoscopic microscopy; format: functional, organism-based; how it was run: as §1
Heterodera zeae [7] = assay: Nematicidal activity against Heterodera zeae infective stage larvae assessed as nematode mortality at 1% under dark conditions measured 24 hr post dose by stereoscopic microscopy; format: functional; how it was run: as §2
Heterodera zeae [8] = assay: Nematicidal activity against Heterodera zeae infective stage larvae assessed as nematode mortality at 0.125% under light conditions measured 24 hr post dose by stereoscopic microscopy; format: functional; how it was run: as §2
Heterodera zeae [9] = assay: Nematicidal activity against Heterodera zeae infective stage larvae assessed as nematode mortality at 5% under light conditions measured 5 to 60 min post dose by stereoscopic microscopy; format: functional, organism-based; how it was run: as §1
Heterodera zeae [10] = assay: Nematicidal activity against Heterodera zeae infective stage larvae assessed as nematode mortality at 0.125% under dark conditions measured 24 hr post dose by stereoscopic microscopy; format: functional; how it was run: as §2
Heterodera zeae [11] = assay: Nematicidal activity against Heterodera zeae infective stage larvae assessed as nematode mortality at 0.25% under dark conditions measured 5 to 60 min post dose by stereoscopic microscopy; format: functional, organism-based; how it was run: as §1
Heterodera zeae [12] = assay: Nematicidal activity against Heterodera zeae infective stage larvae assessed as nematode mortality at 0.125% under light conditions measured 48 hr post dose by stereoscopic microscopy; format: functional; how it was run: as §2
Heterodera zeae [13] = assay: Nematicidal activity against Heterodera zeae infective stage larvae assessed as nematode mortality at 0.5% under light conditions measured 5 to 60 min post dose by stereoscopic microscopy; format: functional, organism-based; how it was run: as §1
Heterodera zeae [14] = assay: Nematicidal activity against Heterodera zeae infective stage larvae assessed as nematode mortality at 1% under light conditions measured 24 hr post dose by stereoscopic microscopy; format: functional; how it was run: as §2
Heterodera zeae [15] = assay: Nematicidal activity against Heterodera zeae infective stage larvae assessed as nematode mortality at 2% under light conditions measured 5 to 60 min post dose by stereoscopic microscopy; format: functional, organism-based; how it was run: as §1
Heterodera zeae [16] = assay: Nematicidal activity against Heterodera zeae infective stage larvae assessed as nematode mortality at 5% under dark conditions measured 5 to 60 min post dose by stereoscopic microscopy; format: functional, organism-based; how it was run: as §1
Heterodera zeae [17] = assay: Nematicidal activity against Heterodera zeae infective stage larvae assessed as nematode mortality at 0.5% under light conditions measured 24 hr post dose by stereoscopic microscopy; format: functional; how it was run: as §2
Heterodera zeae [18] = assay: Nematicidal activity against Heterodera zeae infective stage larvae assessed as nematode mortality at 0.5% under dark conditions measured 48 hr post dose by stereoscopic microscopy; format: functional; how it was run: as §2
Heterodera zeae [19] = assay: Nematicidal activity against Heterodera zeae infective stage larvae assessed as nematode mortality at 0.25% under dark conditions measured 24 hr post dose by stereoscopic microscopy; format: functional; how it was run: as §2
Heterodera zeae [20] = assay: Nematicidal activity against Heterodera zeae infective stage larvae assessed as nematode mortality at 0.25% under dark conditions measured 48 hr post dose by stereoscopic microscopy; format: functional; how it was run: as §2
Heterodera zeae [21] = assay: Nematicidal activity against Heterodera zeae infective stage larvae assessed as nematode mortality at 0.125% under dark conditions measured 5 to 60 min post dose by stereoscopic microscopy; format: functional, organism-based; how it was run: as §1
Heterodera zeae [22] = assay: Nematicidal activity against Heterodera zeae infective stage larvae assessed as nematode mortality at 2% under dark conditions measured 5 to 60 min post dose by stereoscopic microscopy; format: functional, organism-based; how it was run: as §1
Heterodera zeae [23] = assay: Nematicidal activity against Heterodera zeae infective stage larvae assessed as nematode mortality at 0.25% under light conditions measured 48 hr post dose by stereoscopic microscopy; format: functional; how it was run: as §2
Heterodera zeae [24] = assay: Nematicidal activity against Heterodera zeae infective stage larvae assessed as nematode mortality at 0.5% under dark conditions measured 5 to 60 min post dose by stereoscopic microscopy; format: functional, organism-based; how it was run: as §1
Heterodera zeae [25] = assay: Nematicidal activity against Heterodera zeae infective stage larvae assessed as nematode mortality at 0.25% under light conditions measured 5 to 60 min post dose by stereoscopic microscopy; format: functional, organism-based; how it was run: as §1
Heterodera zeae [26] = assay: Nematicidal activity against Heterodera zeae infective stage larvae assessed as nematode mortality at 1% under dark conditions measured 48 hr post dose by stereoscopic microscopy; format: functional; how it was run: as §2
Heterodera zeae [27] = assay: Nematicidal activity against Heterodera zeae infective stage larvae assessed as nematode mortality at 0.5% under light conditions measured 48 hr post dose by stereoscopic microscopy; format: functional; how it was run: as §2
Heterodera zeae [28] = assay: Nematicidal activity against Heterodera zeae infective stage larvae assessed as nematode mortality at 0.125% under dark conditions measured 72 hr post dose by stereoscopic microscopy; format: functional; how it was run: as §2
Heterodera zeae [29] = assay: Nematicidal activity against Heterodera zeae infective stage larvae assessed as nematode mortality at 1% under light conditions measured 48 hr post dose by stereoscopic microscopy; format: functional; how it was run: as §2
Heterodera zeae [30] = assay: Nematicidal activity against Heterodera zeae infective stage larvae assessed as nematode mortality at 0.25% under dark conditions measured 72 hr post dose by stereoscopic microscopy; format: functional; how it was run: as §2

COc1cc(C(=O)O)cc(OC)c1OC [3,4,5-TRIMETHOXYBENZOIC ACID]
90%: mortality (Heterodera zeae [2]) | mortality (Heterodera zeae [5]) | mortality (Heterodera zeae [8]) | mortality (Heterodera zeae [19])
inactive: Activity (Heterodera zeae [1]) | Activity (Heterodera zeae [3]) | Activity (Heterodera zeae [6]) | Activity (Heterodera zeae [9]) | Activity (Heterodera zeae [11]) | Activity (Heterodera zeae [13]) | Activity (Heterodera zeae [15]) | Activity (Heterodera zeae [16]) | Activity (Heterodera zeae [21]) | Activity (Heterodera zeae [22]) | Activity (Heterodera zeae [24]) | Activity (Heterodera zeae [25])
80%: mortality (Heterodera zeae [10])
100%: mortality (Heterodera zeae [4]) | mortality (Heterodera zeae [7]) | mortality (Heterodera zeae [12]) | mortality (Heterodera zeae [14]) | mortality (Heterodera zeae [17]) | mortality (Heterodera zeae [18]) | mortality (Heterodera zeae [20]) | mortality (Heterodera zeae [23])

c1csc(-c2ccc(-c3cccs3)s2)c1 [ALPHA-TERTHIENYL]
100%: mortality (Heterodera zeae [2]) | mortality (Heterodera zeae [5]) | mortality (Heterodera zeae [7]) | mortality (Heterodera zeae [8]) | mortality (Heterodera zeae [10]) | mortality (Heterodera zeae [14]) | mortality (Heterodera zeae [17]) | mortality (Heterodera zeae [19])
inactive: Activity (Heterodera zeae [1]) | Activity (Heterodera zeae [3]) | Activity (Heterodera zeae [6]) | Activity (Heterodera zeae [9]) | Activity (Heterodera zeae [11]) | Activity (Heterodera zeae [13]) | Activity (Heterodera zeae [15]) | Activity (Heterodera zeae [16]) | Activity (Heterodera zeae [21]) | Activity (Heterodera zeae [22]) | Activity (Heterodera zeae [24]) | Activity (Heterodera zeae [25])

O=C(O)c1cc(O)c(O)c(O)c1 [GALLIC ACID]
100%: mortality (Heterodera zeae [2]) | mortality (Heterodera zeae [5]) | mortality (Heterodera zeae [7]) | mortality (Heterodera zeae [8]) | mortality (Heterodera zeae [10]) | mortality (Heterodera zeae [14]) | mortality (Heterodera zeae [17]) | mortality (Heterodera zeae [19])
inactive: Activity (Heterodera zeae [1]) | Activity (Heterodera zeae [3]) | Activity (Heterodera zeae [6]) | Activity (Heterodera zeae [9]) | Activity (Heterodera zeae [11]) | Activity (Heterodera zeae [13]) | Activity (Heterodera zeae [15]) | Activity (Heterodera zeae [16]) | Activity (Heterodera zeae [21]) | Activity (Heterodera zeae [22]) | Activity (Heterodera zeae [24]) | Activity (Heterodera zeae [25])

CCCCC/C=C\C/C=C\CCCCCCCC(=O)O [LINOLEIC ACID]
100%: mortality (Heterodera zeae [2]) | mortality (Heterodera zeae [5]) | mortality (Heterodera zeae [7]) | mortality (Heterodera zeae [8]) | mortality (Heterodera zeae [10]) | mortality (Heterodera zeae [14]) | mortality (Heterodera zeae [17]) | mortality (Heterodera zeae [19])
inactive: Activity (Heterodera zeae [1]) | Activity (Heterodera zeae [3]) | Activity (Heterodera zeae [6]) | Activity (Heterodera zeae [9]) | Activity (Heterodera zeae [11]) | Activity (Heterodera zeae [13]) | Activity (Heterodera zeae [15]) | Activity (Heterodera zeae [16]) | Activity (Heterodera zeae [21]) | Activity (Heterodera zeae [22]) | Activity (Heterodera zeae [24]) | Activity (Heterodera zeae [25])

COC(=O)c1ccc(O)c(O)c1 [METHYL PROTOCATECHUATE]
inactive: Activity (Heterodera zeae [1]) | Activity (Heterodera zeae [3]) | Activity (Heterodera zeae [6]) | Activity (Heterodera zeae [9]) | Activity (Heterodera zeae [11]) | Activity (Heterodera zeae [13]) | Activity (Heterodera zeae [15]) | Activity (Heterodera zeae [16]) | Activity (Heterodera zeae [21]) | Activity (Heterodera zeae [22]) | Activity (Heterodera zeae [24]) | Activity (Heterodera zeae [25])
10%: mortality (Heterodera zeae [10]) | mortality (Heterodera zeae [19])
20%: mortality (Heterodera zeae [2])
60%: mortality (Heterodera zeae [7])
50%: mortality (Heterodera zeae [5]) | mortality (Heterodera zeae [8])
70%: mortality (Heterodera zeae [17])
100%: mortality (Heterodera zeae [4]) | mortality (Heterodera zeae [26]) | mortality (Heterodera zeae [27]) | mortality (Heterodera zeae [12]) | mortality (Heterodera zeae [14]) | mortality (Heterodera zeae [18]) | mortality (Heterodera zeae [20]) | mortality (Heterodera zeae [23])

O=C(O)c1ccc(O)c(O)c1 [PROTOCATECHUIC ACID]
inactive: Activity (Heterodera zeae [1]) | Activity (Heterodera zeae [3]) | Activity (Heterodera zeae [6]) | Activity (Heterodera zeae [9]) | Activity (Heterodera zeae [11]) | Activity (Heterodera zeae [13]) | Activity (Heterodera zeae [15]) | Activity (Heterodera zeae [16]) | Activity (Heterodera zeae [21]) | Activity (Heterodera zeae [22]) | Activity (Heterodera zeae [24]) | Activity (Heterodera zeae [25])
50%: mortality (Heterodera zeae [5]) | mortality (Heterodera zeae [8]) | mortality (Heterodera zeae [17])
40%: mortality (Heterodera zeae [2]) | mortality (Heterodera zeae [7])
10%: mortality (Heterodera zeae [10]) | mortality (Heterodera zeae [19])
100%: mortality (Heterodera zeae [4]) | mortality (Heterodera zeae [26]) | mortality (Heterodera zeae [27]) | mortality (Heterodera zeae [12]) | mortality (Heterodera zeae [14]) | mortality (Heterodera zeae [18]) | mortality (Heterodera zeae [20]) | mortality (Heterodera zeae [23])

C[C@@H]1O[C@@H](OC[C@H]2O[C@@H](Oc3c(-c4ccc(O)c(O)c4)oc4cc(O)cc(O)c4c3=O)[C@H](O)[C@@H](O)[C@@H]2O)[C@H](O)[C@H](O)[C@H]1O [RUTIN]
100%: mortality (Heterodera zeae [2]) | mortality (Heterodera zeae [29]) | mortality (Heterodera zeae [7]) | mortality (Heterodera zeae [27]) | mortality (Heterodera zeae [12]) | mortality (Heterodera zeae [14]) | mortality (Heterodera zeae [17]) | mortality (Heterodera zeae [23])
inactive: Activity (Heterodera zeae [1]) | Activity (Heterodera zeae [3]) | Activity (Heterodera zeae [6]) | Activity (Heterodera zeae [9]) | Activity (Heterodera zeae [11]) | Activity (Heterodera zeae [13]) | Activity (Heterodera zeae [15]) | Activity (Heterodera zeae [16]) | Activity (Heterodera zeae [21]) | Activity (Heterodera zeae [22]) | Activity (Heterodera zeae [24]) | Activity (Heterodera zeae [25])
0%: mortality (Heterodera zeae [5]) | mortality (Heterodera zeae [8]) | mortality (Heterodera zeae [10]) | mortality (Heterodera zeae [19])
70%: mortality (Heterodera zeae [28]) | mortality (Heterodera zeae [4]) | mortality (Heterodera zeae [30]) | mortality (Heterodera zeae [20])
